A short description of data set [1]: Aqueous solubility in pH 6.8 buffer solution by HPLC analysis. Format: physicochemical.
Data set [2] is described as follows: Metabolic stability in rat liver microsomes at 1 uM after 20 mins in presence of NADPH by HPLC analysis. Format: ADME, microsome. For orientation: Liver microsomes are a subcellular fraction often used to study metabolism.
The nature of data set [3]: Retention time in human liver microsomes at 1 uM by HPLC analysis. Format: ADME, microsome. The method, boiled down:
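Incubated for 30 min with human liver microsomes. Parent and metabolites were analysed by HPLC and LC/MSⁿ, giving retention times, [M+H]⁺ and major fragment ions.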

Data set [4] in a line: Cmax in Crl:CD(SD) rat at 3 mg/kg, po by LC-MS/MS analysis. Format: ADME, organism-based. Also noted: dose 3 mg/kg, route oral. The note with it: in vivo. The method, boiled down:
(§1)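 Rats were dosed i.v. at 0.2 mg/kg and p.o. at 3.0 mg/kg. Oral dosing was a suspension in 0.5% methyl cellulose or in corn oil, depending on the compound. Vd and CL came from i.v. dosing. Values are means of three animals.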

Data set [5] in a line: Tmax in Crl:CD(SD) rat at 3 mg/kg, po by LC-MS/MS analysis. Format: ADME, organism-based. To be noted: in vivo. The method, boiled down: as §1
A short description of data set [6]: AUC in Crl:CD(SD) rat at 3 mg/kg, po by LC-MS/MS analysis. Format: ADME, organism-based. To be noted: in vivo. Summed up: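 Rats dosed orally at 3.0 mg/kg as a suspension in either 0.5% methyl cellulose or corn oil, depending on the compound. […] AUCpo is reported as ng·h/mL and is the mean of measurements in three animals.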
Data set [7] is described as follows: MRT in Crl:CD(SD) rat at 3 mg/kg, po by LC-MS/MS analysis. To be noted: in vivo. Format: ADME, organism-based. Summed up: as §1
The nature of data set [8]: Volume of distribution in Crl:CD(SD) rat at 0.2 mg/kg, iv by LC-MS/MS analysis. Format: ADME, organism-based. The note with it: in vivo. Summed up:
as §1

Data set [9] is described as follows: Clearance in Crl:CD(SD) rat at 0.2 mg/kg, iv by LC-MS/MS analysis. Format: ADME, organism-based. The note with it: in vivo. The method, boiled down:
as §1

Data set [10] can be described thus: Oral bioavailability in Crl:CD(SD) rat at 3 mg/kg by LC-MS/MS analysis. Format: ADME, organism-based. The note with it: in vivo. The method, boiled down:
as §1

Data set [11] can be described thus: Metabolic stability in human liver microsomes at 1 uM after 20 mins in presence of NADPH by HPLC analysis. Format: ADME, microsome.
Where [12] appears, read: pH 6.8 buffer solution, read-out: solubility.

Converted amounts (≈) assume the structure as drawn.

Results on seven compounds are retold here after ChEMBL document CHEMBL4219055, “Structure-based design, synthesis, and biological evaluation of imidazo[1,2-b]pyridazine-based p38 MAP kinase inhibitors” (Bioorg Med Chem, 2018).

As usually defined, the solubility is the dissolved amount per volume that the medium holds. The term Cmax denotes the maximum level reached in the sampled fluid or tissue. As usually defined, the Tmax is the time from dosing to the highest level. As usually defined, the AUC is the area under the concentration-time curve, a measure of exposure. A low value points to less exposure. What is called MRT is a mean duration of stay, worked out from the concentration-time curve. The Vd is a proportionality between amount in the body and measured concentration, not a real space. The term clearance denotes the volume of plasma or blood freed of the substance per unit of time. A low value points to inefficient removal. A word on the bioavailability: it is dose-corrected exposure relative to a reference, in per cent. A higher bioavailability goes with good availability.

Regarding `Cc1cc(-c2nc3cccnn3c2-c2ccnc(NC(=O)c3cc[n+]([O-])c(C)c3)c2)ccc1F`, the solubility in [1] (setting [12]) worked out at 0.91 µg/mL (≈ 2 µM). Besides, the remaining at 20 min, 1 µM in data set [2] was 16 µL/min/mg. The compound further displayed a Retention_time in data set [3] of 23 min. The same compound came in with a Cmax in [4] of 75 ng/mL. Moreover, the Tmax in [5] is 2 h. The AUC in [6] was 703 ng·h/mL. The compound also gave a mean residence time (MRT) in data set [7] of 5.32 h. In data set [8], the Vd worked out at 1.38 L/kg. The same compound gave a clearance in data set [9] of 10 mL/min/kg. The same compound had a bioavailability in data set [10] of 13.5%.

In the case of `Cc1cc(-c2nc3cccnn3c2-c2ccnc(NC(=O)c3ccc(C)[n+]([O-])c3)c2)ccc1F`, the solubility in data set [1] (setting [12]) came out at 2.4 µg/mL (≈ 5.28 µM). In data set [2], the remaining at 20 min, 1 µM is 23 µL/min/mg.

Regarding `Cc1cc(C(=O)Nc2cc(-c3c(-c4ccc(F)c(C)c4)nc4cccnn34)ccn2)ccn1`, in [1] (setting [12]), the solubility was 0.15 µg/mL (≈ 0.342 µM). For the same compound, the remaining at 20 min, 1 µM in data set [2] came out at 65 µL/min/mg. For the same compound, the Stability in data set [11] is 132 µL/min/mg. The compound also returned a Retention_time in data set [3] of 33.4 min.

Turning to `Cc1cc(-c2nc3cccnn3c2-c2ccnc(NC(=O)c3cc[n+]([O-])c(C)c3)c2)ccc1F.O=S(=O)(O)O`, in data set [1] (buffer), the solubility entry is recorded as “Insoluble”. In data set [4], this compound displayed a Cmax of 190 ng/mL. Also, the Tmax in data set [5] stood at 1.67 h. In [6], this compound yielded an AUC of 2130 ng·h/mL. This compound returned an MRT in data set [7] of 5.63 h. In addition, the Vd in [8] was 1.38 L/kg. For the same compound, the clearance in data set [9] is 10 mL/min/kg. The compound further displayed a bioavailability in data set [10] of 42.6%.

As for `Cc1cc(-c2nc3cccnn3c2-c2ccnc(NC(=O)c3ccncc3)c2)ccc1F`, the solubility in data set [1] (setting [12]) is 0.75 µg/mL (≈ 1.77 µM). In data set [2], the remaining at 20 min, 1 µM came to 75 µL/min/mg. Besides, the Stability in data set [11] is 177 µL/min/mg.

Consider `Cc1ccc(C(=O)Nc2cc(-c3c(-c4ccc(F)c(C)c4)nc4cccnn34)ccn2)cn1`, for which the solubility in data set [1] (setting [12]) is 0.38 µg/mL (≈ 0.867 µM). The remaining at 20 min, 1 µM in data set [2] is 53 µL/min/mg.

As to `Cc1cc(-c2nc3cccnn3c2-c2ccnc(NC(=O)c3cccnc3)c2)ccc1F`, the solubility in data set [1] (setting [12]) stood at 0.92 µg/mL (≈ 2.17 µM). In data set [2], the remaining at 20 min, 1 µM was 71 µL/min/mg.
